# SF-1 act: SF-1 (human) activation; Q13285; hit rate 1.9% among 65,000; activation, % at 10 µM; AID 522; CHO-K1 Gal4-SF-1 LBD luciferase reporter; % increase over DMSO SF-1-specific signal;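 active = activation above the mean activation of all tested compounds plus 3 SD, cut at about 50% in these data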
#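 material = CHO-K1 cells with Gal4–hSF-1 LBD chimera plus Gal4-driven luciferase | compound = 10 µM single point, 1% DMSO | incubation = 20 h compound exposure at 37 °C after 1 h cell settling | measured by = SteadyLite luciferase luminescence | evaluation = percent activation relative to DMSO median and mock-transfected background | control set = DMSO negative control and −SF1 background wells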
# D1 mod: D1 dopamine receptor (human) allosteric modulation; P21728; HEK293 D1, CRE-luciferase, dopamine EC30 potentiation; actives deviate in either direction; B-score at 10 µM; hit rate 5.9% among 58,000; AID 641;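 active = luminescence count or its row- and column-corrected plate score outside the 99.7% band of the plate's sample wells, on either side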
# M1 antag: antagonists of rat M1 muscarinic receptor. P08482. hit rate 3.4% among 64,000. B-score at 10 µM. CHO-M1 cells, Fluo-4 calcium, ACh EC80 antagonist mode; stronger effect = lower value;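 active = calcium fluorescence response, raw or row-and-column corrected B-score, differing from the plate sample mean either way at a set confidence level, mostly lower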
# M1 agonist: activates the M1 muscarinic receptor; CHO-M1 cells, Fluo-4 calcium fluorescence, agonist mode; stronger effect = higher value; B-score at 10 µM; hit rate 3% among 64,000;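 active = fluorescence rise, raw or as B-score row- and column-corrected plate score, outside the 99.7% band of its plate's samples, either direction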
# RORA act: RORA (human) activation | P35398 | activation, % at 10 µM | hit rate 1.5% among 65,000 | CHO-K1 Gal4-RORA LBD luciferase reporter, luminescence; percent increase over mock-subtracted basal signal;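 active = activation above the mean of all tested compounds plus 3 SD, cut at about 49% in these data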;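 note: 0% = DMSO-treated RORA cells and 100% = added signal equal to DMSO minus mock-transfected cells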
# Target sequence (P35398 whole entry, looked up, the tested form may be a part): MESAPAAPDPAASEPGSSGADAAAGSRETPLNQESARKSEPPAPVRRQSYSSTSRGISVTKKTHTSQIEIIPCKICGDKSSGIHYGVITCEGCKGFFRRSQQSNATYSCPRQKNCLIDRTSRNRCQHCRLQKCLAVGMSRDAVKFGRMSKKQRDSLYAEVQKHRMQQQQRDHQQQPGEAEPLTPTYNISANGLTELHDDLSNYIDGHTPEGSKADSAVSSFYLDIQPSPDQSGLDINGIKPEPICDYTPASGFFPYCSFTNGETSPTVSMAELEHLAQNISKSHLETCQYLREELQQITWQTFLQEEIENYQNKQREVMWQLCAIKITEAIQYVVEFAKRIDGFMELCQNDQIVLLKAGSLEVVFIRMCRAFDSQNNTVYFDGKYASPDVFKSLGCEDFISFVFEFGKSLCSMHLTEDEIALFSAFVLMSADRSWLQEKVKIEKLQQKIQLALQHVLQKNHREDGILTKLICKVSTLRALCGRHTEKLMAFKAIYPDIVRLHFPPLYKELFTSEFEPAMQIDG
# Htt clearance: compounds clearing mutant huntingtin protein | AID 853 | hit rate 0.42% among 47,000 | HeLa Exon1htt(103Q)mCFP, aggregate imaging; zero = plate's median compound well | inhibition, % at 1.5 µM;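 active = inhibition of aggregate fluorescence above about 70%, also judged a hit by eye on the cell image, limit read from the data, passing the limit was not always enough; inconclusive = no rule stated for this call; inactive = not judged a hit on image review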;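 note: cells exposed to compound for three days before fixation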
# D1 mod confirm: confirmation of human D1 dopamine receptor allosteric modulators; HEK293 D1 CRE-luciferase, dopamine EC30 potentiation; stronger effect = higher value; luminescence at 10 µM; shares compounds with D1 mod; hit rate 88% among 2,200;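 active = luminescence in either of two replicates above the same-plate mean plus 3 SD of the low-dose dopamine control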
# D1 ag no DA: activates D1 CRE-luciferase signal without dopamine present. shares compounds with D1 mod. HEK293 D1 CRE-luciferase, luminescence, no dopamine; stronger effect = higher value. luminescence at 10 µM. hit rate 0.8% among 1,900. AID 646; in the data active = luminescence above about 3900
# Isoprot counter: alters isoproterenol CRE-luciferase response in HEK293 cells; shares compounds with D1 mod; calls only at 10 µM; HEK293 D1 CRE-luciferase, isoproterenol EC30 counter-screen; hit rate 63% among 2,200;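 active = luminescence in either replicate above plate mean of wells with a partly effective reference agonist dose plus 3 SD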;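 note: isoproterenol raises cAMP through native beta-adrenoceptor Gs so signal bypasses D1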
# Numbers without * were called inactive; i = inactive; ? = inconclusive; . = no result shown; + = active, no number. In the library only some 11% were active in any assay of this set; here they are far more common.
SMILES,SF-1 act,D1 mod,M1 antag,M1 agonist,RORA act,Htt clearance,D1 mod confirm,D1 ag no DA,Isoprot counter
CCn1c(SCC(=O)Nc2sc(C)c(C)c2C#N)nnc1C(C)C,0,4.5*,-0.0057,-0.42,-8,-11,5156,1684,i
O=C1C2CC=CCC2C(=O)N1c1ccc(Cc2ccncc2)cc1 (configuration not stated),-17,-0.6,-1.1,-3,-6,7,.,.,.
COc1cccc(CNc2ccc(S(=O)(=O)Nc3nccs3)cc2)c1O,-13,12*,-0.99,-0.38,-4,.,14616*,1520,+
c1ccc2c(c1)CCN(c1nc3ccccc3n3cnnc13)C2,4,7.9*,-0.16,0.22,5,.,13016*,1668,+
O=C(Nc1nc2ccccc2[nH]1)c1ccccc1,.,.,.,.,.,20,.,.,.
CCOc1ccc(Cc2nnc(N)s2)cc1OCC,19,11*,0.35,-0.14,-22,.,18204*,1736,+
COc1cccc(-n2c(SCC(=O)Nc3cc(C)on3)nc3c([nH]c4ccccc43)c2=O)c1,27,5.7*,-0.23,0.4,11,27,10104*,1812,+
O=C(O)Cn1c(CC(=O)N2CCCC2)nc2ccccc21,-12,0.4,-0.021,-0.32,-4,-34,.,.,.
COc1ccc2c(c1)C(=NN)c1cc(OC)ccc1-2,.,.,.,.,.,-11,.,.,.
O=C(Nc1c2c(nn1-c1ccc(F)cc1)CS(=O)(=O)C2)C12CC3CC(CC(C3)C1)C2,-10,-2.6,0.062,-0.25,15,.,.,.,.
NC(=O)c1c(NC(=O)CSc2nnc(-c3ccco3)n2-c2ccccc2)sc2c1CCC2,11,4.8*,-0.024,-2,6,.,10124*,1620,i
Brc1ccc(-c2nn3c(-c4ccco4)nnc3s2)o1,-2,4.1*,-0.4,0.21,-2,-25,10612*,1476,+
CSc1ncccc1C(=O)OCc1ccccc1F,29,10*,0.082,-0.35,89*,.,16732*,1608,+
CN(C)C(=O)N1CCC(C(=O)NCc2ccccc2)CC1,3,2.4,-0.55,-0.36,20,.,.,.,.
CC(C)c1[nH]nc2c1C1(CCN(Cc3ccccc3)CC1)C(C#N)=C(N)O2,-7,-1.4,.,.,20,.,.,.,.
COc1ccc2nc(NC(=O)CCc3nc(-c4ccccc4F)no3)sc2c1,8,8.3*,-0.1,0.042,10,18,7800,1704,i
CCCCC(=O)Nc1ncc2c(n1)CC(C)(C)CC2=O,-3,3*,0.023,0.37,14,14,5316,.,i
COc1ccc(Nc2oc(-c3cccs3)nc2C#N)cc1,41,8.1*,0.38,-0.43,21,-12,16196*,1612,+
Cc1ccc2nc(Nc3ccccc3)c(/C=N/O)c(=O)n2c1,-2,10*,1.1,-0.74,9,.,17088*,1488,+
N#CCSc1ncnc2sc3c(c12)CCC3,-9,4.9*,1.1,-0.095,-24,.,12888*,1696,i
C=CCc1ccccc1OCCn1ccnc1,-14,4.2*,-1,0,-27,30,15712*,1544,i
c1ccc(-c2csc3ncn4cnnc4c23)cc1,2,18*,0.96,-0.45,-3,30,18512*,1700,+
O=C(Nc1ccc(-c2nc3cc(Cl)ccc3o2)cc1)C1CCCO1 (configuration not stated),.,.,.,.,.,-84,.,.,.
Brc1cnc(N2CCOCC2)nc1N1CCCCC1,-7,0.99,0.047,0.48,-27,-8,.,.,.
O=C(Nc1ccccc1-c1ccccc1)c1cnccn1,18,5.2*,0.5,-1.3,0,.,9324*,1564,+
SMILES,SF-1 act,D1 mod,M1 antag,M1 agonist,RORA act,Htt clearance,D1 mod confirm,D1 ag no DA,Isoprot counter
C=CCCCCCCCCC(=O)NNC1=CC(=O)CC(C)(C)C1,.,.,.,.,.,-2,.,.,.
O=C1CC(N2CCN(S(=O)(=O)c3ccc(Cl)cc3)CC2)C(=O)N1CCc1ccccc1 (configuration not stated),14,.,.,.,-3,.,.,.,.
CC1CC(C)CN(S(=O)(=O)c2ccc(C(=O)N3CCN(c4ccccc4)CC3)cc2)C1 (configuration not stated),-4,-0.71,-1.7,-0.47,13,19,.,.,.
COc1ccc(CCn2c(N)cc(=O)[nH]c2=S)cc1OC,-20,11*,1.4,0.97,-12,-6,16604*,1548,+
O=C(c1cccs1)N1CCN(C2CCCCC2)CC1,4,-0.77,0.32,-0.6,7,26,.,.,.
CC(=O)N1CCN(c2nc(CC(C)C)c3c(c2C#N)CCC3)CC1,-9,18*,-0.85,-0.85,-22,-29,22940*,1688,+
Cc1c(C(=O)OCC(C)C)[nH]c2c1C(=O)CC(c1ccco1)C2 (configuration not stated),-18,5.8*,-0.0042,0.2,-13,20,12056*,1616,i
COc1ccc(-c2ccc(=O)n(CC(=O)Nc3cccc(O)c3)n2)cc1OC,4,29*,0.0071,-0.44,-13,-32,4824,1660,i
COc1ccc(Cl)cc1Nc1nc(N)nc(C(F)(F)F)n1,.,.,.,.,.,66,.,.,.
O=C(NCCC1=CCCCC1)C1CCN(S(=O)(=O)c2cccc3cccnc23)CC1,8,1.5,0.31,2.6,17,-102,.,.,.
COCCCNc1nc2ccccc2nc1NS(=O)(=O)c1cccs1,2,2.8*,0.84,1.5,-8,13,10820*,1644,i
COc1ccc(C(=O)COC(=O)CN2CC(=O)Oc3ccccc32)cc1Br,-3,2.2,0.059,2.2,-12,-69,.,.,.
CCC(=O)Nc1nc2c(OC)ccc(OC)c2s1,-19,2.9*,-0.42,0.39,-1,.,8516*,1464,i
COc1ccc(-c2noc(CCCc3ccccc3)n2)cc1OC,3,2.5,-0.024,0.001,-19,.,.,.,.

# Screening data: PubChem, several laboratories
